Laboratory results as given in ChEMBL document CHEMBL1811898, “Discovery and structure-activity relationships of modified salicylanilides as cell permeable inhibitors of poly(ADP-ribose) glycohydrolase (PARG)” (J Med Chem, 2011).
Calls of active or inactive are those of the source. No cut-off for these calls is given here.

Legend:
[1] = target: Poly [ADP-ribose] polymerase 1 (Homo sapiens, UniProt P09874); experiment: Inhibition of PARP-1 using [32P]-NAD+ after 15 mins
[2] = Selectivity ratio of IC50 for PARP-1 to IC50 for PARG
[3] = target: T1, NAD-dependent protein deacetylase sirtuin-1 (Homo sapiens) (UniProt Q96EB6); experiment: Inhibition of SIRT1
T1 sequence (whole entry): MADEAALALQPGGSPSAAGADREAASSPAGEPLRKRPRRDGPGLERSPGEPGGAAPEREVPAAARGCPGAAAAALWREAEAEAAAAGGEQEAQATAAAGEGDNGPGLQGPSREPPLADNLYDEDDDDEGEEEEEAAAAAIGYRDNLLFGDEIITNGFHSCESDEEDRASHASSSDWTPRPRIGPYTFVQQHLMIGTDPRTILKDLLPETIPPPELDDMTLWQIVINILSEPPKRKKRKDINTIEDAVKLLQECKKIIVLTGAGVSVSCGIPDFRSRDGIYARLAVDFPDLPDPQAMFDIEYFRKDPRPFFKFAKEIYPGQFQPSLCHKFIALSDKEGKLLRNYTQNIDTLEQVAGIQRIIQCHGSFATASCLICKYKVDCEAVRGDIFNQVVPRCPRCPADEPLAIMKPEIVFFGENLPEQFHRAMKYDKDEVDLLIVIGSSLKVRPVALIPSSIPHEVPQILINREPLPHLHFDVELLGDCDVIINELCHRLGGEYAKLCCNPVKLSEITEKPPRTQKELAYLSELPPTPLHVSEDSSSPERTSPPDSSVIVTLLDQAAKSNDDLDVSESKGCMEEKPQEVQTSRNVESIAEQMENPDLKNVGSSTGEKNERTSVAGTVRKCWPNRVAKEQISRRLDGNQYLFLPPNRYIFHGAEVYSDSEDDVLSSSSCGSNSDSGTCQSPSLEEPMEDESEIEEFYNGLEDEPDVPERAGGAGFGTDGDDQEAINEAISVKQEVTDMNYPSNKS

[4] = Inhibition of alcohol dehydrogenase
[5] = target: Poly(ADP-ribose) glycohydrolase (Homo sapiens) (UniProt Q86W56); experiment: Inhibition of PARG using [alpha-32P]ADP-ribose polymers up to 500 uM after 5 mins by TRAP assay
[6] = target: PARP 1, 2 and 3 (Homo sapiens) (UniProt P09874+Q9Y6F1+Q9UGN5); experiment: Inhibition of PARP in human SCC25 cells assessed as inhibition of MNNG-induced NAD(H) depletion at 1 mM preincubated for 5 mins before MNNG challenge measured after 30 mins; type: cell-based; conditions: SCC-25
Method in brief: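 SCC-25 cells (90% confluent, 35 mm dishes) pretreated 5 min with compound, then 5 μg/mL MNNG for 30 min; HClO4 extraction, KOH/KH2PO4 neutralization; NAD by enzymatic cycling (alcohol dehydrogenase, phenazine ethosulfate, MTT, 37°C 30 min), A570; normalized to cell protein.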

[7] = target: Poly(ADP-ribose) glycohydrolase (Homo sapiens) (UniProt Q86W56); experiment: Inhibition of PARG in human SCC25 cells assessed as inhibition of MNNG-induced poly(ADP-ribose) formation at 1 mM after 20 mins by chemiluminescent ELISA; type: cell-based; conditions: SCC-25
Method in brief: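 SCC-25 cells at 90% confluence in 35 mm dishes; 5 μg/mL MNNG used to induce PAR; lysed in buffer with 1% SDS; ADP-ribose polymers quantified by chemiluminescent ELISA (kit protocol, minor changes); PAR normalized to cell count.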

[8] = target: Poly(ADP-ribose) glycohydrolase (Homo sapiens) (UniProt Q86W56); experiment: Inhibition of PARG using [alpha-32P]ADP-ribose polymers at 500 uM after 5 mins by TRAP assay
[9] = target: Poly(ADP-ribose) glycohydrolase (Homo sapiens) (UniProt Q86W56); conditions: SCC-25, 1 mM
[10] = target: Poly(ADP-ribose) glycohydrolase (Homo sapiens) (UniProt Q86W56); conditions: SCC-25, 1 mM; remark: listed apart in the source
[11] = target: Poly(ADP-ribose) glycohydrolase (Homo sapiens) (UniProt Q86W56); conditions: SCC-25, 1 mM; remark: listed apart in the source

Sequence of Poly(ADP-ribose) glycohydrolase (Homo sapiens) (Q86W56 whole entry, looked up): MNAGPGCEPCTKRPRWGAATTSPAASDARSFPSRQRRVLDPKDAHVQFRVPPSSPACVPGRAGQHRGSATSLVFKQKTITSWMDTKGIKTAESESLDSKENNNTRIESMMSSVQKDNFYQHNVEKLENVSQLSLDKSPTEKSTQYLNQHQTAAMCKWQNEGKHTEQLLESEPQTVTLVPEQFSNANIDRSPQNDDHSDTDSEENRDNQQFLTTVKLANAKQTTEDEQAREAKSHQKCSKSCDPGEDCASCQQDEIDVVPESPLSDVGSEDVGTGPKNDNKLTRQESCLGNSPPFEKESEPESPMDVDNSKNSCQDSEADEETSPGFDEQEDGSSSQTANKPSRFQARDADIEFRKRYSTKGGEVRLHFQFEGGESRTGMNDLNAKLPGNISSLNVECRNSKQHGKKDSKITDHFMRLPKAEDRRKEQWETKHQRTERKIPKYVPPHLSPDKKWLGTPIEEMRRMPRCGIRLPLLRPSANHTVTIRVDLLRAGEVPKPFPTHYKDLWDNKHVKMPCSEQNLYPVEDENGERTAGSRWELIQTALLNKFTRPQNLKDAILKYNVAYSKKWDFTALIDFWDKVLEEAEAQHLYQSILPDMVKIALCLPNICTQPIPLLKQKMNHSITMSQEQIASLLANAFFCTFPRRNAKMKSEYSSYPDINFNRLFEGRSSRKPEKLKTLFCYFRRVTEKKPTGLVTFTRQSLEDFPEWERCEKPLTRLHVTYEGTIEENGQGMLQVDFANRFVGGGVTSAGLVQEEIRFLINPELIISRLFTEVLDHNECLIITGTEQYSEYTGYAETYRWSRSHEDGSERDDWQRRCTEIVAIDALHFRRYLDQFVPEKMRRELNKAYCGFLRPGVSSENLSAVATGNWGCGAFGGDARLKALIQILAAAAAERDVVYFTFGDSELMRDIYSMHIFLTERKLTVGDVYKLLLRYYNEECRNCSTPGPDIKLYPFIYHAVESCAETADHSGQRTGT
Sequence of Poly [ADP-ribose] polymerase 1 (P09874 whole entry): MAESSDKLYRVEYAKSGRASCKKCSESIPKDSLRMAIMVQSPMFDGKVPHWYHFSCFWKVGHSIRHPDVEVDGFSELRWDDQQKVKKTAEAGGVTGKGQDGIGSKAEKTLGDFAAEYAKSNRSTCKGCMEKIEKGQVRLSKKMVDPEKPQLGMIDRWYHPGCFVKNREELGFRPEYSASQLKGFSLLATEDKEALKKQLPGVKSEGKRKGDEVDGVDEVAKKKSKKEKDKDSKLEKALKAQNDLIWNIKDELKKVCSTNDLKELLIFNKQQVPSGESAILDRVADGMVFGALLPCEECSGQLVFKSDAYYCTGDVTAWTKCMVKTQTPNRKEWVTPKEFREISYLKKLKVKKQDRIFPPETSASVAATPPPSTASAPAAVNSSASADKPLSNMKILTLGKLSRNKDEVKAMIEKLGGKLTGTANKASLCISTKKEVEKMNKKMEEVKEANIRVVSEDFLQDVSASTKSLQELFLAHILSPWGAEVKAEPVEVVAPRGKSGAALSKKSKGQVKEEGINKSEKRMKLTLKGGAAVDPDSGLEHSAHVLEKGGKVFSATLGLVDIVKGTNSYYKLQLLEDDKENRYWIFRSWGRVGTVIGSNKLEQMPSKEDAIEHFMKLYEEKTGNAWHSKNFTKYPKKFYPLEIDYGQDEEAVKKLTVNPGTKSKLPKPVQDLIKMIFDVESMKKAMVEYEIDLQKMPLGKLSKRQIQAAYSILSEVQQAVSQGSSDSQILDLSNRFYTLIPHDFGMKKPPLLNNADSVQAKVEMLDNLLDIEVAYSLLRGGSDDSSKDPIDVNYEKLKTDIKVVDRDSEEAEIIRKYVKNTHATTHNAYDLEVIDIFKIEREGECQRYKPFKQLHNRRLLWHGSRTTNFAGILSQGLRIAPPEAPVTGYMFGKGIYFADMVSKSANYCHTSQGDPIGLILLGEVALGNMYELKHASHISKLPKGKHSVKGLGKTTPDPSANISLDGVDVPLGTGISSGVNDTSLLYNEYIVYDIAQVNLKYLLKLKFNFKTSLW

Row | inhibition [3] | inhibition [4] | Compound | other results
1 | inactive | inactive | O=C(Nc1ccc(Oc2cc3ccccc3cc2Br)c(Cl)c1)c1cc(Cl)cc(Cl)c1O | IC50 [1]: 123 µM; Ratio IC50 [2]: 15
2 | inactive | inactive | O=C(Nc1ccc(Oc2ccc3ccccc3c2)c(Cl)c1)c1ccccc1O | 
3 | inactive | inactive | Oc1c(Cl)cc(Cl)cc1CNc1ccc(Oc2ccc3ccccc3c2)c(Cl)c1 | inhibition [5]: inactive
4 | inactive | inactive | O=C(Nc1ccc(Oc2ccc3ccccc3c2)c(Cl)c1)c1cc(Cl)ccc1O | 
5 |  |  | NC(=O)c1ccccc1 [BENZAMIDE] | IC50 [1]: 5.4 µM; inhibition [6]: Active; inhibition [7]: Active
6 | inactive | inactive | O=C(Nc1ccc(Oc2ccc3ccccc3c2)c(Cl)c1)c1cc(Cl)cc(Cl)c1 | inhibition [5]: inactive; inhibition [6]: Active
7 | inactive | inactive | O=C(Nc1ccc(Oc2ccc3ccccc3c2)c(F)c1)c1cc(Cl)cc(Cl)c1O | 
8 | inactive | inactive | Cc1cc(NC(=O)c2cc(Cl)cc(Cl)c2O)ccc1Oc1ccc2ccccc2c1 | 
9 | inactive | inactive | Cc1cccc(NC(=O)c2cc(Cl)cc(Cl)c2O)c1 | inhibition [8]: 10%
10 | inactive | inactive | Cc1ccc(C(C)C)c(Br)c1Oc1ccc(Cl)cc1NC(=O)c1cc(Cl)cc(Br)c1O | IC50 [1]: 78 µM
11 | inactive | inactive | Cc1ccc(NC(=O)c2cc(Cl)cc(Cl)c2O)cc1 | inhibition [8]: 10%
12 | inactive | inactive | O=C(Nc1ccccc1Cl)c1cc(Cl)cc(Cl)c1O | IC50 [1]: 500 µM; inhibition [8]: 10%
13 | inactive | inactive | O=C(Nc1ccc(Oc2ccc3ccccc3c2)cc1)c1cc(Cl)cc(Cl)c1O | 
14 | inactive | inactive | Cc1ccccc1NC(=O)c1cc(Cl)cc(Cl)c1O | inhibition [8]: 10%
15 | inactive | inactive | NC(=O)c1cc(Cl)cc(Cl)c1O | inhibition [6]: Active; inhibition [8]: < 10%
16 | inactive | inactive | O=C(Nc1ccc(Oc2ccc3ccccc3c2)c(Cl)c1)c1cc(Cl)cc(Cl)c1O | IC50 [1]: 120 µM; inhibition [6]: 40%; inhibition [9]: Active; inhibition [10]: Active; inhibition [11]: Active
17 | inactive | inactive | O=C(Nc1ccc(Cl)cc1)c1cc(Cl)cc(Cl)c1O | inhibition [6]: Active
18 | inactive | inactive | COc1c(Cl)cc(Cl)cc1C(=O)Nc1ccc(Oc2ccc3ccccc3c2)c(Cl)c1 | inhibition [5]: inactive
19 | inactive | inactive | O=C(Nc1ccc(O)c(Cl)c1)c1cc(Cl)cc(Cl)c1O | inhibition [8]: < 10%
20 | inactive | inactive | O=C(O)c1ccccc1C(=O)Nc1ccc(Oc2ccc3ccccc3c2)c(Cl)c1 | IC50 [1]: 66 µM
21 | inactive | inactive | O=C(Nc1cc(Cl)ccc1Oc1ccc2ccccc2c1Cl)c1cc(Cl)cc(Br)c1O | 
22 | inactive | inactive | Cc1ccc(Oc2ccc(NC(=O)c3cc(Cl)cc(Cl)c3O)cc2Cl)cc1 | 
23 | inactive | inactive | O=C(Nc1ccc(Oc2ccc3ccccc3c2)c(Cl)c1)c1cccc(Cl)c1O | 
24 | inactive | inactive | O=C(Nc1ccccc1)c1cc(Cl)cc(Cl)c1O | inhibition [8]: < 10%
25 |  |  | Nc1ncnc2c1ncn2[C@@H]1O[C@H](CO[P@](=O)(O)O[P@@](=O)(O)OC[C@H]2NC[C@H](O)[C@@H]2O)[C@@H](O)[C@H]1O [ADENOSINE DIPHOSPHATE (HYDROXYMETHYL)PYRROLIDINEDIOL] | IC50 [1]: > 1000 µM
26 | inactive | inactive | Oc1c(Cl)cc(Cl)cc1/C=N/c1ccc(Oc2ccc3ccccc3c2)c(Cl)c1 | inhibition [5]: inactive
27 | inactive | inactive | CN(C(=O)c1cc(Cl)cc(Cl)c1O)c1ccc(Oc2ccc3ccccc3c2)c(Cl)c1 | 
28 | inactive | inactive | O=C(Nc1ccc(Oc2ccccc2)c(Cl)c1)c1cc(Cl)cc(Cl)c1O | 
29 | inactive | inactive | O=C(Nc1ccc(Oc2ccc3ccccc3c2)c(C(F)(F)F)c1)c1cc(Cl)cc(Cl)c1O | 

Row | Compound | inhibition [3] | inhibition [4] | other results
30 | O=C(Nc1cccc(Cl)c1)c1cc(Cl)cc(Cl)c1O | inactive | inactive | IC50 [1]: 500 µM
